Bioassay records deposited in PubChem BioAssay by The Scripps Research Institute Molecular Screening Center.
Only some compounds are listed: those with a hit (about 2.6% of all), similar ones and a draw of the others.
TCR CD3 inh = human TCR-CD3 binding inhibition; 0.37% of 360,000 active; TAMRA-labeled TCR probe fluorescence, biochemical; inhibition, % at 9.4 µM; in the data active means inhibition above about 19%;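 further: recombinant mutant TCR 2C K166C tagged with TAMRA read by polarization; 0% = receptor in buffer alone and 100% = receptor with positive control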
HTRA1 inhibitor = blocks human HTRA1 serine peptidase; Q92743; recombinant HTRA1, FP-rhodamine activity-based probe, fluorescence polarization; inhibition, % at 5.96 µM; 0.5% of 340,000 active; AID 504803; in the data active means inhibition above about 36%;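 further: 0% = enzyme with DMSO and 100% = wells lacking enzyme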
mABHD4 FP = inhibits mouse alpha/beta hydrolase domain 4; Q8VD66; purified mABHD4, FP-Rh probe fluorescence polarization; inhibition, % at 8.92 µM; 0.54% of 370,000 active;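 active means inhibition exceeding the mean over every tested compound plus 3 SD, cut at about 30% in these data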;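 further: 0% = plate median of compound wells and 100% = S159A mutant with DMSO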
Target sequence (Q8VD66 whole entry, looked up, the tested form may be a part): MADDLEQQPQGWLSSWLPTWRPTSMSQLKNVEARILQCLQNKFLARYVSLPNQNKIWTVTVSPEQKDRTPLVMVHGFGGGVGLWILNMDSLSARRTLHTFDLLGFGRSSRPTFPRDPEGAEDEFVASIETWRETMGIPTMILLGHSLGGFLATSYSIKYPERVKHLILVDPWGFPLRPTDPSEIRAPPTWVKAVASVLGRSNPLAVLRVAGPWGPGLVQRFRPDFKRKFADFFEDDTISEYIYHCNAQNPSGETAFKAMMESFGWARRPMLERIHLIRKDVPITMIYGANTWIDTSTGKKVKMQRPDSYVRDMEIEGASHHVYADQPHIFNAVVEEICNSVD
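Test system: mABHD4 protein; Read-out basis: % inhibition; Incubation: 45 min + 60 min at 25 °C; Repeats: single replicate; Technique: fluorescence polarization with parallel and perpendicular emission, 525/598 nm; Compound: 8.92 µM, single dose; Benchmarks: full inhibition S159A mutant plus DMSO, zero as sample-well median.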
PRMT1 inh = blocks human protein arginine methyltransferase 1 | Q99873 | recombinant PRMT1, activity-based probe fluorescence polarization | inhibition, % at 2.79 µM | 1.3% of 370,000 active | AID 652257;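 active means inhibition above about 21% made by adding two undisclosed values, limit read from the data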
SIAE inh = human SIAE inhibition, primary screen | Q9HAT2 | inhibition, % at 9.66 µM | SIAE FP-Rh probe binding, fluorescence polarization | AID 1053197 | 0.69% of 370,000 active;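 active means inhibition above a cutoff: mean of compounds within the control limits plus 3 SD of those, cut at about 17% in these data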;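 further: 0% = plate median of compound wells and 100% = probe without SIAE protein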
PRMT1 inh conf = confirmation of human PRMT1 inhibitors. shares compounds with PRMT1 inh. recombinant His-PRMT1, activity-based probe fluorescence polarization. inhibition, % at 2.79 µM. 42% of 3,300 active;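 active means mean inhibition across replicates above the hit cutoff derived for the earlier primary screen, cut at about 22% in these data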
Starred values were filed as active, the others as inactive; nt = no result given.

SMILES	TCR CD3 inh	HTRA1 inhibitor	mABHD4 FP	PRMT1 inh	SIAE inh	PRMT1 inh conf
CCOc1cc(CNc2ccc(N(C)C)cc2)cc(Br)c1OCC(=O)NC(C)(C)C	-5.3	0.1	-0.6	-1.2	-0.8	nt
O=C(CCc1ccccc1)N[C@H]1[C@H](OC(=O)c2cnccn2)CCC[C@@]12C(=O)N(Cc1ccccc1)c1ccccc12	nt	nt	-0.8	-2.5	3.9	nt
COc1ccc(NC(=O)Nc2ccc(OCc3ccccc3)cc2)cn1	3.1	-3.2	7.8	25.7*	5.1	11.5
COc1ccc(/C=C/c2ccc3c(Br)ccc(O)c3n2)cc1	-4.6	23.2	17.8	-0.8	-2.3	nt
O=C(COC(=O)C1COc2ccccc2O1)NC1CCS(=O)(=O)C1 (stereo not given)	6.1	-0.8	2.6	2.8	1.0	nt
N#CC1=C(N)Oc2cc(N)ccc2C1c1ccsc1 (stereo not given)	1.3	7.8	-5.4	-4.0	7.9	nt
Cc1cc(NC(=O)CN2CCN(c3ccc(O)cc3)CC2)no1	0.0	-4.7	10.8	41.7*	2.1	4.0
O=[N+]([O-])c1ccc2nc(COCc3nc4ccccc4[nH]3)[nH]c2c1	nt	nt	-6.7	-4.5	-6.3	nt
CCCN1C(=O)S/C(=C\c2ccc(N3CCOCC3)o2)C1=O	-2.6	6.4	-5.3	26.1*	2.2	-72.5
CC(=O)c1ccc(OCC(=O)NC2CCCCCC2)cc1	5.1	4.3	2.2	-6.6	3.4	nt
COc1ccc(CNCC#Cc2ccc(C)cc2)c(OC)c1	nt	nt	-1.3	-3.8	-5.0	nt
CC(C)n1c(-c2ccccc2)nc(=S)c2c1CCCC2	-5.0	nt	12.7	36.0*	1.2	2.7
CC(C)NC(=O)c1cc(-c2ccco2)nn1-c1ccc(Cl)cc1	-12.6	-0.8	-5.8	30.5*	-4.9	20.3
O=C1NNC(c2ccccc2)=N/C1=C\c1ccco1	-1.2	22.4	29.5	29.8*	12.0	13.0
CCCCCCCCN1C(=O)[C@@H](CC(=O)NCCCOC)C[C@@]2(C(=O)OC)C1=C[C@H](C(C)C)O[C@@H]2C1CC1	nt	nt	0.4	-3.7	6.6	nt
O=C(CNS(=O)(=O)c1ccc(F)cc1)N1CCN(c2ccccn2)CC1	nt	nt	0.8	-1.2	0.9	nt
COCc1cc(N2CCN(C(=O)OC(C)(C)C)C[C@H]2C)ccc1N1CC[C@@H](O)C1	-9.1	nt	26.1	66.1*	4.5	8.9
C#CCN1CC(N(C)CCOC(=O)c2ccc([N+](=O)[O-])cc2)CS1(=O)=O (stereo not given)	nt	nt	-3.9	-2.4	2.3	nt
Cc1cccc(Nc2nc3ccccc3s2)c1C	4.9	-11.5	17.6	2.9	4.7	nt
CC1(C)c2ccccc2N2CC(=O)N(CC(N)=O)C21C (stereo not given)	-44.9	-220.8	-184.5	56.0*	-253.7	14.3
CCc1ccc(-c2cn(C3CCCCC3)c(=S)[nH]2)cc1	-12.5	-1.8	25.1	29.1*	4.3	14.9
C=CCc1c(C)[nH]c(=S)c(C#N)c1C	6.1	-14.2	5.6	31.6*	-7.3	53.1*
CCOC(=O)c1ccc(NC(=S)N2CCSC2c2ccc(Br)cc2)cc1 (stereo not given)	6.6	-23.2	-2.6	82.5*	5.7	5.1
O=C(CN1CCN(c2ccc(O)cc2)CC1)NCC(=O)Nc1ccc(F)c(F)c1F	-0.4	1.8	24.0	36.5*	8.8	1.7
CC(=O)Nc1ccc(NS(=O)(=O)c2ccc(CN3C(=O)c4cccnc4C3=O)cc2)cc1	-6.5	5.0	0.8	3.7	-0.6	nt
SMILES	TCR CD3 inh	HTRA1 inhibitor	mABHD4 FP	PRMT1 inh	SIAE inh	PRMT1 inh conf
COC(=O)[C@]12C[C@H](CC(=O)NCC34CC5CC(CC(C5)C3)C4)C(=O)N(Cc3ccc4c(c3)OCO4)C1=C[C@H](C(C)C)O[C@@H]2C1CC1	nt	nt	1.0	2.0	-2.6	nt
COc1ccc(N2C(=O)CC(NC34CC5CC(CC(C5)C3)C4)C2=O)c(OC)c1 (stereo not given)	6.4	-2.2	-4.6	89.1*	3.4	3.8
C=C(C)CSc1nnc(-c2cc(-c3ccccc3)n[nH]2)n1N	nt	nt	0.5	0.4	-7.0	nt
COc1ccc(OC)c(S(=O)(=O)N2CCCC(C(=O)N3CCN(Cc4ccccc4)CC3)C2)c1 (stereo not given)	nt	nt	-14.0	6.5	0.3	nt
Cc1cc(C(=O)O[C@@H]2CCC[C@]3(C(=O)N(Cc4ccccc4)c4ccccc43)[C@H]2NC(=O)CCc2ccccc2)no1	nt	nt	0.0	2.5	4.3	nt
COC(=O)C1CN(Cc2cn(Cc3ccc(OC)cc3)nn2)CCS(=O)(=O)N1Cc1ccccc1 (stereo not given)	nt	nt	5.8	5.2	-2.8	nt
CCCC#Cc1ccc2c(c1)COc1c3ccccc3nn1-2	-0.1	-10.5	5.2	2.7	-4.4	nt
N#Cc1c(N)sc(=S)c2c1CCCC2	10.3	0.3	16.4	27.9*	-0.3	9.1
C[n+]1c2n(c3ccccc31)N=C(c1ccc(Cl)cc1)CS2	7.1	-4.2	0.4	39.9*	7.3	17.6
CC(C)Cn1c(-c2ccc(Br)cc2)c[nH]c1=S	0.5	1.5	-8.9	41.0*	1.3	20.6
CC(C)(C)c1csc(NC(=O)CSc2nc3ccccc3c(=O)[nH]2)n1	-2.1	-31.3	-3.1	8.1	-8.5	nt
COc1ccc(OC)c(S(=O)(=O)N(CC(=O)NC2CCC(C)CC2)c2cc(C)cc(C)c2)c1 (stereo not given)	nt	nt	4.8	1.0	-4.0	nt
NC(=O)c1ccc(SCC(=O)OCC(=O)NCc2ccco2)c([N+](=O)[O-])c1	-1.9	-2.1	7.7	26.1*	0.1	1.5
COc1ccccc1NC(=O)NNC(=O)c1ccc(-c2ccccc2)cc1	-0.8	-17.2	-11.6	-1.2	0.0	nt
COc1ccc(NC(=O)NS(=O)(=O)c2ccc(C)cc2)cn1	-4.1	2.3	11.2	104.5*	1.9	9.8
CC(C)(C)c1ccc(-c2nnc(SCC(=O)c3ccc([N+](=O)[O-])cc3)n2-c2ccc(Cl)cc2)cc1	nt	nt	11.7	3.0	0.8	nt
COC(=O)[C@@]12CCCCC=C1N(CCc1ccc(Cl)cc1)C(=O)[C@H]2CC(=O)NCC12CC3CC(CC(C3)C1)C2	nt	nt	1.6	-0.1	-2.7	nt
Cc1ccc(C)c(Cn2c(=O)n(CCCC(=O)NCc3ccco3)c(=O)c3ccccc32)c1	-3.3	4.8	-0.7	101.9*	2.8	-2.0
CN1C2C=CC(=O)C1C1C(=O)N(c3ccccc3)C(=O)C12 (stereo not given)	-4.1	nt	-0.6	28.1*	1.1	2.3
CCCCNC(=O)C[C@H]1C[C@@]2(C(=O)OC)C(=C[C@H](C(C)C)O[C@@H]2C2CC2)N(Cc2ccco2)C1=O	nt	nt	-0.2	-0.1	1.9	nt
N#CC1C(=O)c2ccccc2C1c1ccccc1 (stereo not given)	-0.6	-1.5	15.4	45.3*	-0.5	14.0
Cc1ccc(-c2nc3s/c(=C\c4ccco4)c(=O)n3n2)cc1	12.0	13.0	-1.9	28.2*	-5.7	1.0
